Holding throughout (type): functional
One test deals with DU-145. Put plainly: Anti-proliferative activity against human DU145 cells incubated for 48 hrs by SRB assay. The following applies: DU-145, 48 h. The essentials: (§1)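 SRB assay. Cells in DMEM with 10% FBS were seeded and grown 24 h at 37 °C in CO2. Compounds were diluted from a 10 mM DMSO stock to 1, 5 and 10 µM, with DMSO at most 0.1%, and exposed 48 h. Cells were fixed with 10% TCA for 60 min at 4 °C and stained 20 min at room temperature with 0.4% SRB in 1% acetic acid. Dye was eluted with 10 mM trizma base and absorbance read at 540 nm. Run in triplicate; GI50 given as mean ± SD of three determinations.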
Background: Sulforhodamine B stains cellular protein and so reports cell mass.

Another test deals with MCF7. Put plainly: Anti-proliferative activity against human MCF7 cells incubated for 48 hrs by SRB assay. The following applies: MCF7, 48 h. The essentials: as §1
For another test, the system named is A549. Put plainly: Anti-proliferative activity against human A549 cells incubated for 48 hrs by SRB assay. Particulars: A549, 48 h.
The test system of a further test is HepG2. Put plainly: Anti-proliferative activity against human HepG2 cells incubated for 48 hrs by SRB assay. The following applies: HepG2, 48 h. In a few lines: as §1

The values that follow come from ChEMBL document CHEMBL3608272, “Design, synthesis and anticancer properties of novel oxa/azaspiro[4,5]trienones as potent apoptosis inducers through mitochondrial disruption” (2015).

For orientation: GI50 means the concentration giving 50% growth inhibition. Read a high GI50 as lower sensitivity of the cells.

Structures are written as SMILES.

Take `CSc1ccc(C2=C(c3ccccc3)C3(C=CC(=O)C=C3)N(C)C2=O)cc1`: the GI50 with DU-145 is 26.4 µM; with MCF7 it was 15.8 µM; in the test on A549, 50.4 µM; in the test on HepG2, 18.7 µM.

Regarding `O=C1C=CC2(C=C1)OC(=O)C(c1ccc(C(=O)O)cc1)=C2c1ccccc1`, the GI50 with DU-145 was 4.8 µM; with MCF7, 3.5 µM; in the test on A549, 6.3 µM; in the test with HepG2 it was 6.3 µM.

Regarding `COc1ccc(C2=C(c3ccccc3)C3(C=CC(=O)C=C3)N(C)C2=O)c(OC)c1`, the GI50 in the test on DU-145 is 62.7 µM; in the test on MCF7, 71.7 µM; with A549, 101 µM; in the test on HepG2, 69.1 µM.

Regarding `CN1C(=O)C(c2ccc(C=O)s2)=C(c2ccccc2)C12C=CC(=O)C=C2`, the GI50 with DU-145 turned out to be 8.2 µM; in the test on MCF7 it was 3.6 µM; with A549, 16.6 µM; with HepG2 it was 13.9 µM.

As to `CN1C(=O)C(c2cc3ccccc3s2)=C(c2ccccc2)C12C=CC(=O)C=C2`, the GI50 amounted to 9 µM with DU-145, 4.2 µM in the test with MCF7, 18.8 µM in the test on A549 and 7.2 µM in the test with HepG2.

In the case of `CN1C(=O)C(c2ccc(C(F)(F)F)cc2)=C(c2ccccc2)C12C=CC(=O)C=C2`, the GI50 in the test with DU-145 was 17.6 µM; in the test on MCF7 it was 8.1 µM; with A549, 30.3 µM; in the test with HepG2, 13.7 µM.

Turning to `O=C1C=CC2(C=C1)OC(=O)C(c1ccc(O)cc1)=C2c1ccccc1`, the GI50 in the test on DU-145 worked out at 2.7 µM; in the test on MCF7, 3.4 µM; in the test with A549, 6.2 µM; in the test on HepG2, 3.5 µM.

Regarding `CN1C(=O)C(c2ccc3c(c2)OCO3)=C(c2ccccc2)C12C=CC(=O)C=C2`, the GI50 in the test with DU-145 was determined as 16.3 µM; in the test with MCF7, 6.7 µM; in the test on A549, 30.2 µM; with HepG2, 19.6 µM.

Consider `CN1C(=O)C(c2ccoc2)=C(c2ccccc2)C12C=CC(=O)C=C2`, for which the GI50 in the test on DU-145 turned out to be 91.2 µM; with MCF7, 52.7 µM; with A549, 126 µM; in the test with HepG2, 62.8 µM.

For `COc1ccc(C2=C(c3ccccc3)C3(C=CC(=O)C=C3)OC2=O)cc1`, the concentration for 50% growth inhibition (GI50) came to 4.1 µM in the test on DU-145, 1.8 µM in the test with MCF7, 7.3 µM with A549 and 3.4 µM with HepG2.

Take `COc1ccc(C2=C(c3ccccc3)C3(C=CC(=O)C=C3)N(C)C2=O)cc1`: the GI50 was found to be 55.7 µM with DU-145, 45.4 µM with MCF7, 98 µM with A549 and 61.7 µM with HepG2.

In the case of `COc1cccc2c1C(=O)c1c(O)c3c(c(O)c1C2=O)C[C@@](O)(C(=O)CO)C[C@@H]3O[C@H]1C[C@H](N)[C@H](O)[C@H](C)O1` [DOXORUBICIN], the GI50 turned out to be 0.95 µM in the test on DU-145, 1.6 µM in the test on MCF7, 1.9 µM in the test on A549 and 1.4 µM with HepG2.

Consider `CC/C(=C(\c1ccccc1)c1ccc(OCCN(C)C)cc1)c1ccccc1` [TAMOXIFEN], for which the values for the GI50 with DU-145, in the test on MCF7 and with A549 were 19.3 µM, 8 µM and 24.4 µM, respectively.

As for `CN1C(=O)C(c2cccc(Cl)c2Cl)=C(c2ccccc2)C12C=CC(=O)C=C2`, the GI50 amounted to 14 µM with DU-145, 9.9 µM with MCF7, 27.6 µM with A549 and 10.5 µM in the test with HepG2.

Regarding `O=C1C=CC2(C=C1)OC(=O)C(c1ccc(CO)cc1)=C2c1ccccc1`, the GI50 was determined as 2.4 µM in the test on DU-145, 1.7 µM with MCF7, 8.1 µM in the test on A549 and 3.3 µM in the test on HepG2.

`CN1C(=O)C(c2ccc(C=O)cc2)=C(c2ccccc2)C12C=CC(=O)C=C2`: the GI50 in the test with DU-145 worked out at 18.2 µM; with MCF7, 11.1 µM; with A549 it was 36.2 µM; in the test with HepG2, 12.7 µM.

With `CN1C(=O)C(c2cccc3ccccc23)=C(c2ccccc2)C12C=CC(=O)C=C2`, the GI50 amounted to 6.3 µM with DU-145, 2.4 µM in the test with MCF7, 17.3 µM in the test with A549 and 6.12 µM in the test on HepG2.

Take `Cc1ccc(C2=C(c3ccccc3)C3(C=CC(=O)C=C3)N(C)C2=O)cc1Cl`: the GI50 with DU-145 was determined as 12.1 µM; in the test on MCF7 it was 7.4 µM; with A549 it was 21.1 µM; in the test on HepG2 it was 10.4 µM.

Turning to `COC(=O)/C=C/C1=C(c2ccccc2)C2(C=CC(=O)C=C2)OC1=O`, the GI50 in the test with DU-145 was determined as 4.3 µM; in the test on MCF7, 1.2 µM; in the test with A549, 7.8 µM; with HepG2, 6.3 µM.

On to `CN1C(=O)C(c2ccccc2)=C(c2ccccc2)C12C=CC(=O)C=C2`, for which the 50% growth inhibitory concentration (GI50) in the test on DU-145 is 15.5 µM; in the test with MCF7, 8.2 µM; in the test on A549, 22.5 µM; with HepG2, 9.2 µM.

Take `CN1C(=O)C(c2ccc(CO)cc2)=C(c2ccccc2)C12C=CC(=O)C=C2`: the concentration for 50% growth inhibition (GI50) in the test on DU-145 is 11.5 µM; in the test with MCF7 it was 7.6 µM; with A549 it was 13.6 µM; in the test with HepG2, 7.7 µM.

For the compound `CN1C(=O)C(c2ccc(C#N)cc2)=C(c2ccccc2)C12C=CC(=O)C=C2`, the GI50 in the test with DU-145 turned out to be 11.6 µM; in the test on MCF7 it was 13.6 µM; with A549, 25.4 µM; in the test on HepG2 it was 16.6 µM.

On to `O=Cc1ccc(C2=C(c3ccccc3)C3(C=CC(=O)C=C3)OC2=O)s1`, for which the GI50 with DU-145 worked out at 4 µM; with MCF7, 3.4 µM; with A549, 4.6 µM; with HepG2, 2.6 µM.
